In ChEMBL document CHEMBL4477177, “Antituberculosis Activity of a Naturally Occurring Flavonoid, Isorhamnetin” (J Nat Prod, 2016):
In brackets after ≈: the same amount, converted by molar mass.

Key:
[1] = tested on: Mycobacterium tuberculosis; experiment: Antitubercular activity against Mycobacterium tuberculosis H37Rv P887 incubated for 1 to 9 days by inverted microscopic analysis; assay type: functional
How it was run: (§1)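 Bacteria immobilised in 0.5% agarose within microfluidic channels of a 96-well chip. Compound (0–632 μM; rifampicin 0–19.4 μM) supplied in Middlebrook 7H9 with 10% OADC and allowed to diffuse in. Incubated at 37 °C; channel boundary imaged by inverted microscopy (40×) at 1, 3, 5, 7 and 9 days. MIC90 taken as lowest concentration giving 90% growth inhibition. Triplicate.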

[2] = target: MAP kinase p38 (Homo sapiens) (UniProt O15264+Q15759+Q16539+P53778); experiment: Binding affinity to human C-terminally His-tagged p38 expressed in Escherichia coli BL21 by fluorescence quenching based spectrofluorometric analysis
How it was run: (§2)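 C-terminally His6-tagged ERK1 or p38 MAPK expressed in E. coli and purified. Protein at 10 μM in 50 mM sodium phosphate, 100 mM NaCl, pH 8.0, titrated with ligand to 1:10 protein:ligand. Excitation 290 nm, emission 290–500 nm. Binding constant K derived from fluorescence quenching.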

[3] = target: Mitogen-activated protein kinase 3 (Homo sapiens) (UniProt P27361); experiment: Binding affinity to human ERK1 expressed in Escherichia coli BL21 by fluorescence quenching based spectrofluorometric analysis; how it was run: as §2
[4] = tested on: Mycobacterium tuberculosis; experiment: Antitubercular activity against MDR Mycobacterium tuberculosis X23 incubated for 1 to 9 days by inverted microscopic analysis; assay type: functional
[5] = Lipophilicity, logP of the compound; assay type: physicochemical; details: octanol/water
[6] = tested on: Mycobacterium tuberculosis; experiment: Antitubercular activity against XDR Mycobacterium tuberculosis X59 incubated for 1 to 9 days by inverted microscopic analysis; assay type: functional; how it was run: as §1
[7] = tested on: Mycobacterium tuberculosis; experiment: Antitubercular activity against XDR Mycobacterium tuberculosis X24 incubated for 1 to 9 days by inverted microscopic analysis; assay type: functional; how it was run: as §1
[8] = tested on: Mycobacterium tuberculosis; experiment: Antitubercular activity against MDR Mycobacterium tuberculosis M22 incubated for 1 to 9 days by inverted microscopic analysis; assay type: functional; how it was run: as §1
[9] = tested on: Mycobacterium tuberculosis; experiment: Antitubercular activity against Mycobacterium tuberculosis H37Rv ATCC 27294 incubated for 7 days by resazurin assay; assay type: functional; details: H37Rv ATCC 27294, 168 h

Sequence of Mitogen-activated protein kinase 3 (Homo sapiens) (P27361 whole entry): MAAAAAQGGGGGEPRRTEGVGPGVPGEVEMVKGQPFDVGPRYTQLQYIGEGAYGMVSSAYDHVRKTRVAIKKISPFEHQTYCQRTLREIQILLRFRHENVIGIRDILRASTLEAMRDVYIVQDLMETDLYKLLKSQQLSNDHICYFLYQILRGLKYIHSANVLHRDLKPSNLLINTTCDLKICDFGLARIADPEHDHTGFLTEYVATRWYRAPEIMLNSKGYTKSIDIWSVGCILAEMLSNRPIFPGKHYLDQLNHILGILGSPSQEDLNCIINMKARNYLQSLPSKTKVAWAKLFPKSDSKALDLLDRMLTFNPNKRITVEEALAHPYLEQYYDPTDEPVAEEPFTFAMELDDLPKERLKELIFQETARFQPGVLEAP

COc1ccc(-c2oc3cc(O)cc(O)c3c(=O)c2O)cc1O [TAMARIXETIN]
MIC90 [1]: 632 µM (≈ 200 µg/mL)
K [2]: 4.64 ×10⁴ /M
K [3]: 6.31 ×10⁴ /M
MIC90 [4]: 632 µM (≈ 200 µg/mL)
logP [5]: 1.86
MIC90 [6]: > 632 µM
MIC90 [7]: > 632 µM
MIC90 [8]: 632 µM (≈ 200 µg/mL)

O=c1c(O)c(-c2ccc(O)c(O)c2)oc2cc(O)cc(O)c12 [QUERCETIN]
MIC [9]: > 827 µM
K [2]: 9.87 ×10⁵ /M
K [3]: 5.62 ×10⁵ /M
logP [5]: 1.63

O=c1cc(-c2ccc(O)c(O)c2)oc2cc(O)cc(O)c12 [LUTEOLIN]
MIC [9]: 827 µM (≈ 237 µg/mL)
